Test system: not listed separately
Test: Antioxidant activity assessed as inhibition of Fe2+-induced thiobarbituric acid reactive substance formation in phospholipids extracted from egg yolk by measuring malondialdehyde levels per mg of triglycerides at 100 uM after 1 hr by UV-Vis spectrophotometric method (reference value: 8.17 +/- 0.32 nmol)
Type: functional
How it was run: (§1)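 Egg-yolk phospholipids (isopropanol/water extract, pellet resuspended; 1 mg/mL triglycerides) incubated with or without fresh FeSO4 100 μM plus compound in 0.05 M potassium phosphate pH 7.5, 37°C 1 h. Acetic acid (pH 3.4) and 0.6% TBA added, 97°C 1 h, n-butanol extraction, A532 against MDA standard. Reported as nmol MDA/mg triglycerides. Mean ± SEM, n=3 in duplicate.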

| SMILES | MDA level [nmol] |
| --- | --- |
| CCOC(=O)C1=C(C[Se]C(=O)c2ccc(C)cc2)NC(=O)NC1c1ccc(N(C)C)cc1 (stereo not given) | 3.96 |
| CCOC(=O)C1=C(C[Se]C(=O)c2ccc(C)cc2)NC(=O)NC1c1cccc2ccccc12 (stereo not given) | 1.96 |
| CCOC(=O)C1=C(C[Se]C(C)=O)NC(=O)NC1c1ccccc1 (stereo not given) | 5.1 |
| c1ccc([Se][Se]c2ccccc2)cc1 | 2.41 |
| CCOC(=O)C1=C(C[Se]C(=O)c2ccc(C)cc2)NC(=O)NC1c1ccccc1 (stereo not given) | 0.46 |
| CCOC(=O)C1=C(C)NC(=O)NC1c1ccccc1 (stereo not given) | 3.03 |
| CCOC(=O)C1=C(C[Se]C(=O)c2ccc(C)cc2)NC(=O)NC1c1ccc(O)c(OC)c1 (stereo not given) | 0.68 |
| CCOC(=O)C1=C(CSC(=O)c2ccc(C)cc2)NC(=O)NC1c1ccccc1 (stereo not given) | 3.14 |
| O=c1c2ccccc2[se]n1-c1ccccc1 | 3.22 |
| CCOC(=O)C1=C(C[Se]C(=O)c2ccc(C)cc2)NC(=O)NC1c1cccc([N+](=O)[O-])c1 (stereo not given) | 1.51 |
| CCOC(=O)C1=C(C[Se]C(=O)c2ccc(C)cc2)NC(=O)NC1c1ccc(OC)cc1 (stereo not given) | 0.77 |
| CCOC(=O)C1=C(C[Se]C(=O)c2ccc(C)cc2)NC(=O)NC1c1ccc(C)cc1 (stereo not given) | 0.87 |
| CCOC(=O)C1=C(C[Se]C(=O)c2ccc(C)cc2)N(C)C(=O)NC1c1cccc([N+](=O)[O-])c1 (stereo not given) | 2.29 |
| CCOC(=O)C1=C(C[Se]C(=O)c2cccc(C(=O)[Se]CC3=C(C(=O)OCC)C(c4ccccc4)NC(=O)N3)c2)NC(=O)NC1c1ccccc1 (stereo not given) | 3.99 |
| Cc1ccc(C(=O)[Se]Cc2ccccc2)cc1 | 1.23 |

Test system: not listed separately
Test: Antioxidant activity assessed as inhibition of Fe2+-induced thiobarbituric acid reactive substance formation in phospholipids extracted from egg yolk after 1 hr by UV-Vis spectrophotometric method
Type: functional
How it was run: as §1

| SMILES | Activity |
| --- | --- |
| CCOC(=O)C1=C(C[Se]C(=O)c2ccc(C)cc2)NC(=O)NC1c1ccccc1 (stereo not given) | Dose-dependent effect |
| CCOC(=O)C1=C(C[Se]C(=O)c2ccc(C)cc2)NC(=O)NC1c1ccc(O)c(OC)c1 (stereo not given) | Dose-dependent effect |
| CCOC(=O)C1=C(C[Se]C(=O)c2ccc(C)cc2)NC(=O)NC1c1ccc(OC)cc1 (stereo not given) | Dose-dependent effect |
| CCOC(=O)C1=C(C[Se]C(=O)c2ccc(C)cc2)NC(=O)NC1c1ccc(C)cc1 (stereo not given) | Dose-dependent effect |

Test system: not listed separately
Test: Metal chelating activity assessed as compound-Fe2+ complex formation after 10 mins by UV-Vis spectrophotometer
Type: physicochemical
How it was run: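 Fe2+ chelation by modified Minotti–Aust method. Compounds 5–100 μM with Fe2+ 120 μM (final), 37°C 10 min, then 1,10-phenanthroline (0.25% w/v) added and A510 read. Methanol serves as control, BHT as reference chelator. % chelation = (A control − A sample)/A control × 100; EC50 derived. Mean ± SEM, n=3 in duplicate.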

| SMILES | EC50 [µM] |
| --- | --- |
| Cc1cc(C(C)(C)C)c(O)c(C(C)(C)C)c1 [BUTYLATED HYDROXYTOLUENE] | 23.3 |
| CCOC(=O)C1=C(C[Se]C(=O)c2ccc(C)cc2)NC(=O)NC1c1ccc(N(C)C)cc1 (stereo not given) | 29.6 |
| CCOC(=O)C1=C(C[Se]C(=O)c2ccc(C)cc2)NC(=O)NC1c1cccc2ccccc12 (stereo not given) | 35.5 |
| CCOC(=O)C1=C(C[Se]C(C)=O)NC(=O)NC1c1ccccc1 (stereo not given) | 41.2 |
| CCOC(=O)C1=C(C[Se]C(=O)c2ccc(C)cc2)NC(=O)NC1c1ccccc1 (stereo not given) | 10.5 |
| CCOC(=O)C1=C(C)NC(=O)NC1c1ccccc1 (stereo not given) | 15.8 |
| CCOC(=O)C1=C(C[Se]C(=O)c2ccc(C)cc2)NC(=O)NC1c1ccc(O)c(OC)c1 (stereo not given) | 8.1 |
| CCOC(=O)C1=C(CSC(=O)c2ccc(C)cc2)NC(=O)NC1c1ccccc1 (stereo not given) | 20.2 |
| CCOC(=O)C1=C(C[Se]C(=O)c2ccc(C)cc2)NC(=O)NC1c1cccc([N+](=O)[O-])c1 (stereo not given) | 24.5 |
| CCOC(=O)C1=C(C[Se]C(=O)c2ccc(C)cc2)NC(=O)NC1c1ccc(OC)cc1 (stereo not given) | 22.4 |
| CCOC(=O)C1=C(C[Se]C(=O)c2ccc(C)cc2)NC(=O)NC1c1ccc(C)cc1 (stereo not given) | 21.2 |
| CCOC(=O)C1=C(C[Se]C(=O)c2ccc(C)cc2)N(C)C(=O)NC1c1cccc([N+](=O)[O-])c1 (stereo not given) | 32.8 |
| CCOC(=O)C1=C(C[Se]C(=O)c2cccc(C(=O)[Se]CC3=C(C(=O)OCC)C(c4ccccc4)NC(=O)N3)c2)NC(=O)NC1c1ccccc1 (stereo not given) | 29.9 |
| Cc1ccc(C(=O)[Se]Cc2ccccc2)cc1 | 22.4 |

Biological target: Acetylcholinesterase (Electrophorus electricus, UniProt O42275)
Test: Inhibition of electric eel AChE using acetylthiocholine iodide as substrate preincubated for 15 mins followed by substrate addition measured every 15 secs for 5 to 10 mins by Ellman's method

Sequence of Acetylcholinesterase (O42275 whole entry): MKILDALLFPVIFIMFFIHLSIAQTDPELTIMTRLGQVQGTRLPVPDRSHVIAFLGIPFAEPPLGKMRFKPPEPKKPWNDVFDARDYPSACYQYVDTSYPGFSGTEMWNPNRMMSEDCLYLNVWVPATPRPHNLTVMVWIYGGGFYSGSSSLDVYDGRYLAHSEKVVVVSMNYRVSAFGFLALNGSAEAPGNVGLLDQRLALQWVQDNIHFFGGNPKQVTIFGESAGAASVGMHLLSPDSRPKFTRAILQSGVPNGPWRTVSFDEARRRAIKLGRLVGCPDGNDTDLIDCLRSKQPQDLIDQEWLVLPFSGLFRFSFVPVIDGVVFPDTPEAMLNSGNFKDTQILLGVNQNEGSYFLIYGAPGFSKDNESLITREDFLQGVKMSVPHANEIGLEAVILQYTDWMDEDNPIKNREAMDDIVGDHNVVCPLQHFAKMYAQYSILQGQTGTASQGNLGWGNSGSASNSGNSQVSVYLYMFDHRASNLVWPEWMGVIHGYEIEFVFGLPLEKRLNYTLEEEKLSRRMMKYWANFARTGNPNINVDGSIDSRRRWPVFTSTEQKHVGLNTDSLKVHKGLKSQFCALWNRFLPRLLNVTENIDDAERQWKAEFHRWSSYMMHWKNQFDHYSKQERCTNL

| SMILES | IC50 [µM] |
| --- | --- |
| CCOC(=O)C1=C(C[Se]C(C)=O)NC(=O)NC1c1ccccc1 (stereo not given) | 14.2 |
| CCOC(=O)C1=C(C[Se]C(=O)c2ccc(C)cc2)NC(=O)NC1c1ccccc1 (stereo not given) | 7.21 |
| CCOC(=O)C1=C(C)NC(=O)NC1c1ccccc1 (stereo not given) | 9.23 |
| CCOC(=O)C1=C(C[Se]C(=O)c2ccc(C)cc2)NC(=O)NC1c1ccc(O)c(OC)c1 (stereo not given) | 13.6 |
| CCOC(=O)C1=C(CSC(=O)c2ccc(C)cc2)NC(=O)NC1c1ccccc1 (stereo not given) | 11.7 |
| CCOC(=O)C1=C(C[Se]C(=O)c2cccc(C(=O)[Se]CC3=C(C(=O)OCC)C(c4ccccc4)NC(=O)N3)c2)NC(=O)NC1c1ccccc1 (stereo not given) | 10.6 |
| Cc1ccc(C(=O)[Se]Cc2ccccc2)cc1 | 12.9 |
